According to article PMC5089614 (British Journal of Clinical Pharmacology, 2016):
Entries after “also recorded” stand apart in the source; their conditions may differ.

Test: Safety/tolerability: adverse events graded by NCI CTCAE v4.03
Assay type: in vivo, human
Outline: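 Solid tumour patients got oral test compound by hepatic group: normal 4 mg, moderate 2.3 mg, severe 1.5 mg. Dosing continued in a second part, with escalation allowed up to 4 mg. AEs were monitored from first dose until 30 days after the last dose and graded by CTCAE v4.03. Safety population was all patients with ≥1 dose. Investigators assigned relatedness.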

[1] = moderate impairment 2.3 mg (n = 15)
[2] = n = 1, not attributed to ixazomib
[3] = severe impairment 1.5 mg (n = 20)

CC(C)C[C@H](NC(=O)CNC(=O)c1cc(Cl)ccc1Cl)B(O)O [ixazomib]
Drug-related AEs, patients (all patients (N = 48)): 46%
Drug-related decreased appetite (all patients (N = 48)): 8%
Drug-related dehydration (all patients (N = 48)): 6%
Drug-related diarrhoea (all patients (N = 48)): 6%
Drug-related fatigue (all patients (N = 48)): 8%
Drug-related nausea (all patients (N = 48)): 17%
Drug-related vomiting (all patients (N = 48)): 10%
drug-related serious dehydration (all patients (N = 48)): 4%
drug-related serious dyspnoea (all patients (N = 48)): 2%
drug-related serious fall (all patients (N = 48)): 2%
drug-related serious oesophageal ulcer (all patients (N = 48)): 2%
grade 3 drug-related anaemia (all patients (N = 48)): 2%
grade 3 drug-related dehydration (all patients (N = 48)): 6%
grade 3 drug-related fall (all patients (N = 48)): 2%
grade 3 drug-related fatigue (all patients (N = 48)): 4%
grade 4 drug-related AE (all patients (N = 48)): no drug‐related grade 4 adverse events; also recorded: no patient had a grade 4 drug‐related AE
patients with serious AEs (all patients (N = 48)): 65%
rate of on-study deaths (all patients (N = 48)): 29%
on-study deaths, number (all patients, none related to ixazomib, all related to progressive disease): 14
patients with drug-related serious AEs (five serious AEs in four patients): 8%
incidence of drug-related grade ≥3 AEs (moderate hepatic impairment, 2.3 mg): 20%
Abdominal pain, any-grade TEAE [1]: 2 (13) n (%)
Acute renal failure, any-grade TEAE [1]: 1 (7) n (%)
Acute renal failure, grade ≥3 TEAE [1]: 1 (7) n (%)
Anaemia, any-grade TEAE [1]: 3 (20) n (%)
Anaemia, grade ≥3 TEAE [1]: 1 (7) n (%)
Any-grade AE [1]: 15 (100) n (%)
Ascites, any-grade TEAE [1]: 3 (20) n (%)
Ascites, grade ≥3 TEAE [1]: 2 (13) n (%)
Back pain, any-grade TEAE [1]: 0 n (%)
Cough, any-grade TEAE [1]: 2 (13) n (%)
Decreased appetite, any-grade TEAE [1]: 2 (13) n (%)
Dehydration, any-grade TEAE [1]: 2 (13) n (%)
Dehydration, grade ≥3 TEAE [1]: 2 (13) n (%)
Diarrhoea, any-grade TEAE [1]: 1 (7) n (%)
Dyspnoea, any-grade TEAE [1]: 3 (20) n (%)
Fatigue, any-grade TEAE [1]: 4 (27) n (%)
Fatigue, grade ≥3 TEAE [1]: 1 (7) n (%)
Grade ≥3 AE [1]: 13 (87) n (%)
Hyperbilirubinaemia, any-grade TEAE [1]: 5 (33) n (%)
Hyperbilirubinaemia, grade ≥3 TEAE [1]: 5 (33) n (%)
Hyperkalaemia, any-grade TEAE [1]: 2 (13) n (%)
Hypotension, any-grade TEAE [1]: 1 (7) n (%)
Hypotension, grade ≥3 TEAE [1]: 1 (7) n (%)
Insomnia, any-grade TEAE [1]: 2 (13) n (%)
Leukocytosis, grade ≥3 TEAE [1]: 1 (7) n (%)
Nausea, any-grade TEAE [1]: 4 (27) n (%)
Peripheral oedema, any-grade TEAE [1]: 9 (60) n (%)
Pyrexia, any-grade TEAE [1]: 2 (13) n (%)
Upper abdominal pain, any-grade TEAE [1]: 1 (7) n (%)
Vomiting, any-grade TEAE [1]: 2 (13) n (%)
discontinuation owing to acute hepatic failure [2]: 2%
discontinuation owing to acute renal failure [2]: 2%
discontinuation owing to axillary pain/groin pain [2]: 2%
discontinuation owing to confusional state [2]: 2%
discontinuation owing to peritoneal haemorrhage [2]: 2%
discontinuation owing to progression of pancreatic carcinoma [2]: 2%
Abdominal pain, any-grade TEAE (normal function 4 mg (n = 13)): 2 (15) n (%)
Acute renal failure, any-grade TEAE (normal function 4 mg (n = 13)): 0 n (%)
Acute renal failure, grade ≥3 TEAE (normal function 4 mg (n = 13)): 0 n (%)
Anaemia, any-grade TEAE (normal function 4 mg (n = 13)): 2 (15) n (%)
Anaemia, grade ≥3 TEAE (normal function 4 mg (n = 13)): 1 (8) n (%)
Any-grade AE (normal function 4 mg (n = 13)): 13 (100) n (%)
Ascites, any-grade TEAE (normal function 4 mg (n = 13)): 0 n (%)
Ascites, grade ≥3 TEAE (normal function 4 mg (n = 13)): 0 n (%)
Back pain, any-grade TEAE (normal function 4 mg (n = 13)): 2 (15) n (%)
Cough, any-grade TEAE (normal function 4 mg (n = 13)): 1 (8) n (%)
Decreased appetite, any-grade TEAE (normal function 4 mg (n = 13)): 7 (54) n (%)
Dehydration, any-grade TEAE (normal function 4 mg (n = 13)): 3 (23) n (%)
Dehydration, grade ≥3 TEAE (normal function 4 mg (n = 13)): 0 n (%)
Diarrhoea, any-grade TEAE (normal function 4 mg (n = 13)): 4 (31) n (%)
Dyspnoea, any-grade TEAE (normal function 4 mg (n = 13)): 4 (31) n (%)
Fatigue, any-grade TEAE (normal function 4 mg (n = 13)): 6 (46) n (%)
Fatigue, grade ≥3 TEAE (normal function 4 mg (n = 13)): 2 (15) n (%)
Grade ≥3 AE (normal function 4 mg (n = 13)): 6 (46) n (%)
Hyperbilirubinaemia, any-grade TEAE (normal function 4 mg (n = 13)): 0 n (%)
Hyperbilirubinaemia, grade ≥3 TEAE (normal function 4 mg (n = 13)): 0 n (%)
Hyperkalaemia, any-grade TEAE (normal function 4 mg (n = 13)): 1 (8) n (%)
Hypotension, any-grade TEAE (normal function 4 mg (n = 13)): 0 n (%)
Hypotension, grade ≥3 TEAE (normal function 4 mg (n = 13)): 0 n (%)
Insomnia, any-grade TEAE (normal function 4 mg (n = 13)): 3 (23) n (%)
Leukocytosis, grade ≥3 TEAE (normal function 4 mg (n = 13)): 0 n (%)
Nausea, any-grade TEAE (normal function 4 mg (n = 13)): 9 (69) n (%)
Peripheral oedema, any-grade TEAE (normal function 4 mg (n = 13)): 2 (15) n (%)
Pyrexia, any-grade TEAE (normal function 4 mg (n = 13)): 1 (8) n (%)
Upper abdominal pain, any-grade TEAE (normal function 4 mg (n = 13)): 2 (15) n (%)
Vomiting, any-grade TEAE (normal function 4 mg (n = 13)): 7 (54) n (%)
incidence of drug-related grade ≥3 AEs (normal hepatic function, 4 mg): 23%
incidence of peripheral neuropathy (PN) (one patient, grade 2, treatment-related, history of neuropathy): 2%
patients with rash-related AEs (seven events in total, all grade 1 or 2, none serious): Five
on-study deaths, number (severe hepatic impairment group): eight
incidence of drug-related grade ≥3 AEs (severe hepatic impairment, 1.5 mg): 5%
Abdominal pain, any-grade TEAE [3]: 2 (10) n (%)
Acute renal failure, any-grade TEAE [3]: 6 (30) n (%)
Acute renal failure, grade ≥3 TEAE [3]: 5 (25) n (%)
Anaemia, any-grade TEAE [3]: 3 (15) n (%)
Anaemia, grade ≥3 TEAE [3]: 2 (10) n (%)
Any-grade AE [3]: 20 (100) n (%)
Ascites, any-grade TEAE [3]: 3 (15) n (%)
Ascites, grade ≥3 TEAE [3]: 2 (10) n (%)
Back pain, any-grade TEAE [3]: 3 (15) n (%)
Cough, any-grade TEAE [3]: 3 (15) n (%)
Decreased appetite, any-grade TEAE [3]: 1 (5) n (%)
Dehydration, any-grade TEAE [3]: 3 (15) n (%)
Dehydration, grade ≥3 TEAE [3]: 2 (10) n (%)
Diarrhoea, any-grade TEAE [3]: 1 (5) n (%)
Dyspnoea, any-grade TEAE [3]: 4 (20) n (%)
Fatigue, any-grade TEAE [3]: 5 (25) n (%)
Fatigue, grade ≥3 TEAE [3]: 1 (5) n (%)
Grade ≥3 AE [3]: 18 (90) n (%)
Hyperbilirubinaemia, any-grade TEAE [3]: 5 (25) n (%)
Hyperbilirubinaemia, grade ≥3 TEAE [3]: 5 (25) n (%)
Hyperkalaemia, any-grade TEAE [3]: 2 (10) n (%)
Hypotension, any-grade TEAE [3]: 4 (20) n (%)
Hypotension, grade ≥3 TEAE [3]: 2 (10) n (%)
Insomnia, any-grade TEAE [3]: 1 (5) n (%)
Leukocytosis, grade ≥3 TEAE [3]: 2 (10) n (%)
Nausea, any-grade TEAE [3]: 5 (25) n (%)
Peripheral oedema, any-grade TEAE [3]: 4 (20) n (%)
Pyrexia, any-grade TEAE [3]: 4 (20) n (%)
Upper abdominal pain, any-grade TEAE [3]: 2 (10) n (%)
Vomiting, any-grade TEAE [3]: 4 (20) n (%)
Abdominal pain, any-grade TEAE (total (N = 48)): 6 (13) n (%)
Acute renal failure, any-grade TEAE (total (N = 48)): 7 (15) n (%)
Acute renal failure, grade ≥3 TEAE (total (N = 48)): 6 (13) n (%)
Anaemia, any-grade TEAE (total (N = 48)): 8 (17) n (%)
Anaemia, grade ≥3 TEAE (total (N = 48)): 4 (8) n (%)
Any-grade AE (total (N = 48)): 48 (100) n (%)
Ascites, any-grade TEAE (total (N = 48)): 6 (13) n (%)
Ascites, grade ≥3 TEAE (total (N = 48)): 4 (8) n (%)
Back pain, any-grade TEAE (total (N = 48)): 5 (10) n (%)
Cough, any-grade TEAE (total (N = 48)): 6 (13) n (%)
Decreased appetite, any-grade TEAE (total (N = 48)): 10 (21) n (%)
Dehydration, any-grade TEAE (total (N = 48)): 8 (17) n (%)
Dehydration, grade ≥3 TEAE (total (N = 48)): 4 (8) n (%)
Diarrhoea, any-grade TEAE (total (N = 48)): 6 (13) n (%)
Dyspnoea, any-grade TEAE (total (N = 48)): 11 (23) n (%)
Fatigue, any-grade TEAE (total (N = 48)): 15 (31) n (%)
Fatigue, grade ≥3 TEAE (total (N = 48)): 4 (8) n (%)
Grade ≥3 AE (total (N = 48)): 37 (77) n (%)
Hyperbilirubinaemia, any-grade TEAE (total (N = 48)): 10 (21) n (%)
Hyperbilirubinaemia, grade ≥3 TEAE (total (N = 48)): 10 (21) n (%)
Hyperkalaemia, any-grade TEAE (total (N = 48)): 5 (10) n (%)
Hypotension, any-grade TEAE (total (N = 48)): 5 (10) n (%)
Hypotension, grade ≥3 TEAE (total (N = 48)): 3 (6) n (%)
Insomnia, any-grade TEAE (total (N = 48)): 6 (13) n (%)
Leukocytosis, grade ≥3 TEAE (total (N = 48)): 3 (6) n (%)
Nausea, any-grade TEAE (total (N = 48)): 18 (38) n (%)
Peripheral oedema, any-grade TEAE (total (N = 48)): 15 (31) n (%)
Pyrexia, any-grade TEAE (total (N = 48)): 7 (15) n (%)
Upper abdominal pain, any-grade TEAE (total (N = 48)): 5 (10) n (%)
Vomiting, any-grade TEAE (total (N = 48)): 13 (27) n (%)
